This passage reports IC50 results from ChEMBL document CHEMBL1151850, “Triterpenoid saponins from Dianthus versicolor” (J Nat Prod, 2009).

Experiment [1] is described as follows: Cytotoxicity against human EVC304 cells after 24 hrs by MTT assay. Format: cell-based. Conditions: EVC304, 24 h. Summed up: (§1)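 Cells kept at 37 °C, 5% CO2 in RPMI-1640 with 10% fetal calf serum, subcultured twice weekly. Plated at 10^4 cells/well and allowed to adhere 24 h. Serial dilutions added from DMSO stock diluted in RPMI-1640, final DMSO below 1%, triplicate wells. After 24 h, MTT added for 4 h. Formazan dissolved in DMSO, absorbance read at 570 nm.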

Experiment [2] in a line: Cytotoxicity against human BGC803 cells after 24 hrs by MTT assay. Format: functional, cell-based. Conditions: BGC803, 24 h. Summed up:
as §1
On the technique in general: Tetrazolium dyes change colour on reduction, which living cells bring about.

A further experiment concerns MCF7. The experiment can be described thus: Cytotoxicity against human MCF7 cells after 24 hrs by MTT assay. Format: functional, cell-based. Conditions: MCF7, 24 h. A digest of the protocol:
(§2)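 Grown in DMEM with 10% fetal calf serum, 2 mM L-glutamine and penicillin/streptomycin at 37 °C, 5% CO2. 10^4 cells/well adhered 24 h before serial dilutions were added (DMSO stock diluted in medium, final DMSO <1%), in parallel triplicate wells. After 24 h exposure, MTT added for 4 h. Formazan dissolved in DMSO; viability read as absorbance at 570 nm.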

For the next experiment, the system named is HFL1. The experiment can be described thus: Cytotoxicity against human HFL1 cells after 24 hrs by MTT assay. Format: cell-based. Particulars: HFL1, 24 h. Summed up:
as §2

For another experiment, the system named is HepG2. The experiment can be described thus: Cytotoxicity against human HepG2 cells after 24 hrs by MTT assay. Format: functional, cell-based. Conditions: HepG2, 24 h. Summed up: as §2

A word on the IC50: it is the point on the concentration scale where inhibition reaches its midpoint. Take `CC1(C)CC[C@]2(C(=O)O[C@@H]3O[C@H](CO[C@@H]4O[C@H](COC(=O)C[C@@](C)(O)CC(=O)O)[C@@H](O)[C@H](O)[C@H]4O[C@@H]4O[C@H](CO)[C@@H](O)[C@H](O)[C@H]4O)[C@@H](O)[C@H](O)[C@H]3O)[C@H](O)C[C@]3(C)C(=CC[C@@H]4[C@@]5(C)CC[C@H](O)[C@@](C)(C(=O)O[C@@H]6O[C@H](CO)[C@@H](O)[C@H](O)[C@H]6O)[C@@H]5CC[C@]43C)[C@@H]2C1` [DIANVERSICOSIDE A]: the IC50 in experiment [1] is 8.4 µM; in experiment [2], 6.2 µM; in the experiment on MCF7, greater than 10 µM; with HFL1, 2.8 µM; in the experiment on HepG2, greater than 10 µM.
As for `CC1(C)CC[C@]2(C(=O)O[C@@H]3O[C@H](CO[C@@H]4O[C@H](COC(=O)C[C@@](C)(O)CC(=O)O)[C@@H](O)[C@H](O)[C@H]4O[C@@H]4O[C@H](CO)[C@@H](O)[C@H](O)[C@H]4O)[C@@H](O)[C@H](O[C@@H]4O[C@H](CO)[C@@H](O)[C@H](O)[C@H]4O)[C@H]3O)[C@H](O)C[C@]3(C)C(=CC[C@@H]4[C@@]5(C)CC[C@H](O)[C@@](C)(C(=O)O)[C@@H]5CC[C@]43C)[C@@H]2C1` [DIANVERSICOSIDE B], the IC50 was 7.7 µM in experiment [1]; 5.7 µM in experiment [2]; greater than 10 µM in the experiment with MCF7; 3.1 µM with HFL1; greater than 10 µM in the experiment with HepG2.
As for `CC1(C)CC[C@]2(C(=O)O[C@@H]3O[C@H](CO[C@@H]4O[C@H](COC(=O)C[C@@](C)(O)CC(=O)O)[C@@H](O)[C@H](O)[C@H]4O[C@@H]4O[C@H](CO)[C@@H](O)[C@H](O)[C@H]4O)[C@@H](O)[C@H](O[C@@H]4O[C@H](CO)[C@@H](O)[C@H](O)[C@H]4O)[C@H]3O)CC[C@]3(C)C(=CC[C@@H]4[C@@]5(C)CC[C@H](O)[C@@](C)(C(=O)O)[C@@H]5CC[C@]43C)[C@@H]2C1` [DIANVERSICOSIDE D], the half-maximal inhibitory concentration (IC50) in experiment [1] is 3.9 µM; in experiment [2], 2.9 µM; with MCF7 it was greater than 10 µM; in the experiment with HFL1, 3.4 µM; in the experiment with HepG2, greater than 10 µM.
For the compound `CC1(C)CC[C@]2(C(=O)O[C@@H]3O[C@H](CO[C@@H]4O[C@H](CO)[C@@H](O)[C@H](O)[C@H]4O[C@@H]4O[C@H](CO)[C@@H](O)[C@H](O)[C@H]4O)[C@@H](O)[C@H](O[C@@H]4O[C@H](CO)[C@@H](O)[C@H](O)[C@H]4O)[C@H]3O)[C@H](O)C[C@]3(C)C(=CC[C@@H]4[C@@]5(C)CC[C@H](O)[C@@](C)(C(=O)O[C@@H]6O[C@H](CO)[C@@H](O)[C@H](O)[C@H]6O)[C@@H]5CC[C@]43C)[C@@H]2C1` [DIANVERSICOSIDE E], the IC50 is 9.1 µM in experiment [1]; 7.4 µM in experiment [2]; greater than 10 µM in the experiment on MCF7; 3.5 µM in the experiment on HFL1; greater than 10 µM in the experiment with HepG2.
With `CC1(C)CC[C@]2(C(=O)O[C@@H]3O[C@H](CO[C@@H]4O[C@H](CO)[C@@H](O)[C@H](O)[C@H]4O[C@@H]4O[C@H](CO)[C@@H](O)[C@H](O)[C@H]4O)[C@@H](O)[C@H](O)[C@H]3O)[C@H](O)C[C@]3(C)C(=CC[C@@H]4[C@@]5(C)CC[C@H](O)[C@@](C)(C(=O)O[C@@H]6O[C@H](CO)[C@@H](O)[C@H](O)[C@H]6O)[C@@H]5CC[C@]43C)[C@@H]2C1` [DIANVERSICOSIDE F], the half-maximal inhibitory concentration (IC50) in experiment [1] was 9.6 µM; in experiment [2], 9.7 µM; in the experiment on MCF7, greater than 10 µM; with HFL1, 4.4 µM; in the experiment with HepG2 it was greater than 10 µM.
`CC1(C)CC[C@]2(C(=O)O[C@@H]3O[C@H](CO[C@@H]4O[C@H](CO)[C@@H](O)[C@H](O)[C@H]4O[C@@H]4O[C@H](CO)[C@@H](O)[C@H](O)[C@H]4O)[C@@H](O)[C@H](O[C@@H]4O[C@H](CO)[C@@H](O)[C@H](O)[C@H]4O)[C@H]3O)CC[C@]3(C)C(=CC[C@@H]4[C@@]5(C)CC[C@H](O[C@@H]6OC[C@H](O)[C@H](O)[C@H]6O)[C@@](C)(C(=O)O)[C@@H]5CC[C@]43C)[C@@H]2C1` [DIANVERSICOSIDE G]: the concentration for half-maximal inhibition (IC50) was 6.2 µM in experiment [1]; 6.8 µM in experiment [2]; greater than 10 µM in the experiment on MCF7; 3.3 µM in the experiment on HFL1; greater than 10 µM with HepG2.
`CC1(C)CC[C@]2(C(=O)O[C@@H]3O[C@H](CO[C@@H]4O[C@H](CO)[C@@H](O)[C@H](O)[C@H]4O[C@@H]4O[C@H](CO)[C@@H](O)[C@H](O)[C@H]4O)[C@@H](O)[C@H](O[C@@H]4O[C@H](CO)[C@@H](O)[C@H](O)[C@H]4O)[C@H]3O)CC[C@]3(C)C(=CC[C@@H]4[C@@]5(C)CC[C@H](O)[C@@](C)(C(=O)O)[C@@H]5CC[C@]43C)[C@@H]2C1` [VACCAROID A]: the IC50 in experiment [1] is 4.1 µM; in experiment [2], 5.3 µM; in the experiment with MCF7, greater than 10 µM; in the experiment with HFL1, 7.8 µM; in the experiment with HepG2 it was greater than 10 µM.
For `CC1(C)CC[C@]2(C(=O)O)CC[C@]3(C)C(=CC[C@@H]4[C@@]5(C)CC[C@H](O)[C@@](C)(C(=O)O[C@@H]6O[C@H](CO[C@@H]7O[C@H](CO)[C@@H](O)[C@H](O)[C@H]7O[C@@H]7O[C@H](CO)[C@@H](O)[C@H](O)[C@H]7O)[C@@H](O)[C@H](O[C@@H]7O[C@H](CO)[C@@H](O)[C@H](O)[C@H]7O)[C@H]6O)[C@@H]5CC[C@]43C)[C@@H]2C1` [VACCAROID C], the half-maximal inhibitory concentration (IC50) is 8.7 µM in experiment [1]; 9.4 µM in experiment [2]; greater than 10 µM with MCF7; 3.8 µM in the experiment on HFL1; greater than 10 µM with HepG2.
